According to ChEMBL document CHEMBL3098044, “Inhibition of carbonic anhydrases from the extremophilic bacteria Sulfurihydrogenibium yellostonense (SspCA) and S. azorense (SazCA) with a new series of sulfonamides incorporating aroylhydrazone-, [1,2,4]triazolo[3,4-b][1,3,4]thiadiazinyl- or 2-(cyanophenylmethylene)-1,3,4-thiadiazol-3(2H)-yl …” (Bioorg Med Chem, 2014):

Tests used:
[1] = Inhibition of Sulfurihydrogenibium yellowstonense YO3AOP1 carbonic anhydrase preincubated for 15 mins by stopped-flow CO2 hydration assay
In short: (§1)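 Initial rates of CA-catalysed CO2 hydration followed for 10–100 s with phenol red (0.2 mM) read at 557 nm, in 10–20 mM Hepes pH 7.5 with 20 mM Na2SO4 for ionic strength. CO2 1.7–17 mM. Inhibitors in water at 0.01 mM stock, diluted down to 0.01 nM. Enzyme and inhibitor preincubated at room temperature. Uncatalysed rates subtracted. Ki from non-linear least squares and Cheng–Prusoff, mean of at least three determinations.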

[2] = Inhibition of Sulfurihydrogenibium azorense alpha-carbonic anhydrase preincubated for 15 mins by stopped-flow CO2 hydration assay; in short: as §1

Row | Structure (SMILES) | Ki [1] [nM] | Ki [2] [nM]
1 | CC(=O)C1=NN(c2ccc(S(N)(=O)=O)cc2)/C(=C(\C#N)C(=O)c2ccccc2)S1 | 76.8 | 234
2 | CC(=N\NC(=O)c1ccccc1)/C(=N/Nc1ccc(S(N)(=O)=O)cc1)S(=O)(=O)c1ccccc1 | 42.9 | 94.5
3 | CC(=N\NC(=O)c1ccccc1)/C(Cl)=N/Nc1ccc(S(N)(=O)=O)cc1 | 6.2 | 24.3
4 | Cc1nn2c(-c3ccccc3)nnc2s/c1=N/Nc1ccc(S(N)(=O)=O)cc1 | 47.9 | 9.7
5 | COc1ccc(C(=O)N/N=C(C)/C(=N/Nc2ccc(S(N)(=O)=O)cc2)S(=O)(=O)c2ccccc2)cc1 | 78.2 | 169
6 | COc1ccc(C(=O)N/N=C(C)/C(Cl)=N/Nc2ccc(S(N)(=O)=O)cc2)cc1 | 45.2 | 21.2
7 | CC(=N\NC(=O)c1cccs1)/C(Cl)=N/Nc1ccc(S(N)(=O)=O)cc1 | 6.4 | 14.9
8 | CC(=N\NC(=O)c1ccc(Cl)cc1)/C(Cl)=N/Nc1ccc(S(N)(=O)=O)cc1 | 51.1 | 18.5
9 | CC(=N\NC(=O)c1cccs1)/C(=N/Nc1ccc(S(N)(=O)=O)cc1)S(=O)(=O)c1ccccc1 | 74.5 | 21.9
10 | CCOC(=O)/C(C#N)=C1\SC(C(C)=O)=NN1c1ccc(S(N)(=O)=O)cc1 | 38.7 | 193
11 | CC(=N\NC(=O)c1ccc(Cl)cc1)/C(=N/Nc1ccc(S(N)(=O)=O)cc1)N1CCCCC1 | 80.6 | 8.1
12 | CC(=N\NC(=O)c1ccc(Cl)cc1)/C(=N/Nc1ccc(S(N)(=O)=O)cc1)S(=O)(=O)c1ccccc1 | 68.3 | 59.1
13 | CC(=N\NC(=O)c1ccccc1)/C(=N/Nc1ccc(S(N)(=O)=O)cc1)N1CCCCC1 | 21.9 | 13.5
14 | COc1ccc(C(=O)N/N=C(C)/C(=N/Nc2ccc(S(N)(=O)=O)cc2)N2CCCCC2)cc1 | 62.8 | 4
15 | CC(=O)C1=NN(c2ccc(S(N)(=O)=O)cc2)/C(=C(\C#N)C(=O)Nc2ccc(S(N)(=O)=O)cc2)S1 | 71 | 101
16 | CC(=O)Nc1nnc(S(N)(=O)=O)s1 [ACETAZOLAMIDE] | […] | 0.9
17 | CC(=O)C1=NN(c2ccc(S(N)(=O)=O)cc2)C(=C(C#N)C#N)S1 | 89.1 | 116
18 | Cc1nn2c(C)nnc2s/c1=N/Nc1ccc(S(N)(=O)=O)cc1 | 28.3 | 18.3
19 | CC(=N\NC(=O)c1cccs1)/C(=N/Nc1ccc(S(N)(=O)=O)cc1)N1CCCCC1 | 20.5 | 0.77
